High-throughput results as filed in PubChem.
Diaph act CS = counter-screen for diaphorase-based assays: diaphorase activators and chemical reducers; activation factor at 20 µM; actives 0.005% (n = 190,000); AID 1229; Diaphorase/resazurin coupled assay, resorufin fluorescence, 16 min; hits give high values; 1 = vehicle wells, 0 = NADH-free wells;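 active = diaphorase activity raised at least twofold by the compound at 20 µM; inactive = activation factor below 2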
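Material: purified diaphorase enzyme from Clostridium kluyveri / Medium: HEPES pH 7.4 buffer with MgCl2 and Tween 20 / Schedule: enzyme reaction of 16 min at room temperature / Measured by: resorufin fluorescence, excitation 544 nm, emission 590 nm / Evaluation: rise in resorufin formation, marking diaphorase activation or chemical reduction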
Diaph inh CS = inhibits diaphorase or chemically oxidizes, flagging diaphorase assay artifacts | diaphorase resazurin-to-resorufin fluorescence, NADH, 16 min; bacterial (C. kluyveri) enzyme, not human | inhibition, % at 20 µM | actives 0.69% (n = 190,000);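 active = primary screen inhibition at 20 µM above a set limit, cut at about 50% in these data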;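 note: plate controls were DMSO with full reaction for no effect and wells lacking NADH for full effect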
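Assay system: diaphorase enzyme from Clostridium kluyveri. Quantity: enzyme working solution with 0.14 U/mL diaphorase. Schedule: reaction incubation of 16 min at room temperature. Technique: resorufin fluorescence, excitation 544 nm, emission 590 nm. Controls: No-NADH positive control and DMSO neutral control.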
PMI activator = activators of human phosphomannose isomerase. P34949. purified human PMI, coupled resazurin fluorescence, 20 min; hits give high values; 1 = vehicle control, 0 substrate-free wells. activation factor at 20 µM. actives 0.005% (n = 190,000);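 active = activation factor of 2 or more at 20 µM, relative to plate controls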
FLuc act counter = firefly luciferase counter-screen for stimulation assays. activation factor at 10 µM. P08659. AID 1027. 200,000 tested, under 10 active. ATPlite luciferase biochemical, luminescence, 10 min; 0 = ATP-free wells, 1 = DMSO control;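 active = luciferase activation factor, scaled between plate controls, of at least 2 with compound at 10 µM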
Target sequence (P08659 whole entry, looked up): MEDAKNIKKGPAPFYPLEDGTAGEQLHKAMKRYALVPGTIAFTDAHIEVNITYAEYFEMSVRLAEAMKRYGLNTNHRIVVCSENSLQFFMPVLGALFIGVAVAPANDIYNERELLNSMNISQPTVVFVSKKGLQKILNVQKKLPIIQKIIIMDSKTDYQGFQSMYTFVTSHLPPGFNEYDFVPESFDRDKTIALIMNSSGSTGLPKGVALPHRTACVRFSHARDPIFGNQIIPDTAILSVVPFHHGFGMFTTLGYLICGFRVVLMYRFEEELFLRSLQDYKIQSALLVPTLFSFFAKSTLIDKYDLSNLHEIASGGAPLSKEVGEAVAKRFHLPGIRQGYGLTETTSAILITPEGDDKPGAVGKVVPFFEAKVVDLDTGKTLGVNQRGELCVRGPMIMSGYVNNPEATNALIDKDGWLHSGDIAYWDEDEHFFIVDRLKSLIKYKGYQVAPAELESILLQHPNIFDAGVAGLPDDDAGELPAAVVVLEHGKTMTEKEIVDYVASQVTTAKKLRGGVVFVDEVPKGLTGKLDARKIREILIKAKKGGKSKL
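Assay system: Luciferase/luciferin detection reagent, cell-free biochemical luciferase assay / Also added: ATP substrate / Schedule: 10 min at ambient temperature / Measured by: luminescence measurement of luciferase light output / Benchmarks: low control with PBS replacing ATP, high control enzyme plus ATP without compound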
FLuc inhib CS = Photinus pyralis luciferase inhibition counter-screen. inhibition, % at 10 µM. actives 1.5% (n = 200,000). ATPLite firefly luciferase biochemical luminescence, 10 min;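 active = inhibition above about 50% when tested at 10 µM, limit read from the data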
PMI act hi M6P = activators of human phosphomannose isomerase at near-saturating mannose 6-phosphate. actives 0.34% (n = 190,000). AID 1216. coupled PMI enzyme assay, resazurin fluorescence, 20 min; hits give high values; 1 = untreated enzyme, 0 = substrate-free blank. activation factor at 20 µM. P34949;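 active = activation factor of 2 or more at 20 µM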
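assay system = human phosphomannose isomerase with PGI, G6PDH, diaphorase coupling enzymes | quantity = 15 ng/mL PMI | incubation = enzyme reaction with compound 20 min at room temperature | medium = HEPES pH 7.4 buffer with MgCl2 and Tween-20 | compound dosing = one concentration, 20 µM, in 1% DMSO | measured by = Diaphorase-driven resazurin-to-resorufin fluorescence, excitation 544, emission 590 nm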
An asterisk follows results filed as active. Shown are actives, neighbours in structure and some others; about 2.5% of the full set was active somewhere.

SMILES	Diaph act CS	Diaph inh CS	PMI activator	FLuc act counter	FLuc inhib CS	PMI act hi M6P
Cc1cc(-c2ccco2)c(C#N)c2nc3ccccc3n12	0.3	72*	0.6	0.9	11	0.5
Cc1c(C(=O)NCC2CCCO2)oc2ccc3c(c12)C(=O)CC(C)(C)O3 (configuration not stated)	0.8	22	0.9	0.3	67*	0.9
Cc1ccsc1/C=N/Nc1cccc(C(=O)O)c1	0.9	13	1.6	0.4	59*	1.8
CCOc1ccc(-n2c(C)cc(/C=C3/C(=N)N4C(=NC3=O)SN=C4S(C)(=O)=O)c2C)cc1	0.8	21	1.6	1	-1	2.1*
CCn1nc(C)c(NC(=O)c2cnn3c(C(F)F)cc(-c4ccccc4)nc23)c1C	1	2	1	1	-3	1.1
O=[N+]([O-])c1ccccc1S(=O)(=O)N1CCN(Cc2ccsc2)CC1	0.8	23	0.9	1.1	-8	0.9
O=C(c1ccc(Cl)s1)N1CCc2ccccc21	0.9	10	0.9	0.6	36	0.9
O=C(O)c1ccc(/C=N/Nc2cccc(C(F)(F)F)c2)cc1	0.9	13	1.4	1.1	-6	1.3
O=[N+]([O-])c1ccccc1/C=N/n1c(-c2cccnc2)n[nH]c1=S	0.6	41	1	1	2	1
Cc1cc(C)nc(NC(=O)c2ccc3c(c2)OCO3)c1	0.9	13	0.9	0.4	56*	0.9
O=C(O)/C=C\C(=O)NCc1cccnc1	1	-3	1.1	1	-5	1
CNC(=O)/C(C#N)=C/c1ccc(-c2ccc(OC)cc2[N+](=O)[O-])o1	0.7	26	0.7	0.9	6	0.7
CCS(=O)(=O)Nc1ccc(-c2nc3cccnc3s2)cc1	0.8	17	0.9	0.3	67*	1
NC(=O)c1c(NC(=O)c2cc3ccccc3o2)sc2c1CCC2	0.9	12	1.1	0.3	66*	1
CCc1ccc(-n2c(C)nc3cc(C(=O)NCc4cccnc4)ccc32)cc1	0.9	12	1	1	-5	0.9
O=C(N/N=C/C(Cl)=C/c1ccccc1)c1cnccn1	1	-3	1	0.4	56*	1
CC(C)(C)c1ccc(NC(=O)Nc2ccc(OCC(=O)N3CCOCC3)cc2)cc1	0.9	14	1	0.1	92*	1
Cc1cccnc1NC(=O)CSc1nnc(Cc2ccccc2)o1	1	3	1	1	-1	1
Nc1nc2ccc(N3CCOCC3)cc2s1	0.9	10	0.9	0.3	66*	0.8
COc1ccc(CNC(=O)c2cc(SC)ccc2Cl)cc1OC	1	0	1	1.1	-6	1.1
O=C(NC1CCS(=O)(=O)C1)Oc1ccc(Cl)cc1 (configuration not stated)	1	1	1	1.1	-7	1
Cc1ccc2cc(C)c3nnc(SCC(=O)N4CCN(C(=O)c5ccco5)CC4)n3c2c1	0.5	51*	1	1.1	-6	0.9
O=C(CCCC(=O)N/N=C\c1ccccn1)N/N=C\c1ccccn1	0.9	14	0.9	1	0	0.8
Cc1ccc(NC(=O)ON=C2CCCC2)cc1	0.8	18	0.8	0.4	62*	0.9
Cc1ccc(/C(N)=N/OC(=O)c2ccc(C)cc2Cl)cc1	0.9	9	1	0.3	73*	0.9
SMILES	Diaph act CS	Diaph inh CS	PMI activator	FLuc act counter	FLuc inhib CS	PMI act hi M6P
O=C(NNc1cccc(Cl)n1)c1cccnc1Cl	1	-3	1.1	1	0	1
CCOC(=O)C1CCN(C(=O)CN(c2ccc(Oc3ccccc3)cc2)S(C)(=O)=O)CC1	0.8	16	0.9	1	-3	0.8
O=C(COc1ccc(Cl)cc1Cl)Nn1c(=S)[nH]c2ncccc2c1=O	0.5	50*	0.9	1	-4	0.8
O=C(N/N=C/c1ccco1)c1ccc(NC(=O)c2ccccc2Cl)cc1	1	3	1	1.1	-6	1
O=C1C(C=Nc2ccccc2O)=C(O)c2ccccc21	1.1	-8	1.2	0.2	85*	1.1
COc1ccc(CN2CC(=O)N(c3ccc(C)c(C)c3)C2=S)cc1OC	0.9	11	1	1.1	-6	1
CCOC(=O)C1CCCN(C(=O)COc2ccc(S(=O)(=O)N(CC)c3ccccc3)cc2)C1 (configuration not stated)	0.9	6	1	1.1	-7	1
Cc1ccc(C(=O)c2c(C)oc3c2C(=O)C(=O)c2ccccc2-3)cc1	0.4	57*	0.3	1	2	0.3
Cc1[nH]c2ccccc2c1N=Nc1ccccc1C(=O)O	0.6	35	1.3	0.9	9	1.2
CCOC(=O)c1sc(NC(=O)c2ccccc2)cc1C	1	-2	1	0.3	69*	1
O=C(N/N=C/c1ccc(Br)o1)c1ccc2c(c1)OCCO2	1	0	1.2	0.3	74*	1
CC(=O)c1cccc(NC(=O)Nc2ccc(C(=O)N3CCCC3)cc2)c1	0.9	14	0.8	0.4	61*	0.9
CCOC(=O)Cn1nc(C)n(-c2ccc(C)cc2)c1=O	1	3	1	1.1	-6	1
Cc1ccccc1CN(C)CC(=O)NC(C)CCc1ccccc1 (configuration not stated)	0.9	10	1	1	-4	1.1
O=C(c1ccccc1)c1cnc(-c2ccc(Cl)cc2)s1	0.9	12	0.9	0.6	36	0.9
Cc1ccccc1-c1nc(-c2ccccn2)no1	0.9	8	1	0	95*	1
Cc1ccc(C(=O)c2coc3c2C(=O)C(=O)c2ccccc2-3)cc1	0.4	58*	0.3	1	-2	0.4
CCOC(=O)c1c(C)nc2sc(C(N)=O)c(N)c2c1-c1ccc(OC)cc1	0.8	19	1	1	-4	1
N#CCCn1cc(/C=N/NC(N)=S)c(-c2ccc(-c3ccccc3)cc2)n1	0.7	34	0.8	1	-4	0.8
COc1ccc(-c2ccc(SCC(=O)Nc3cccc(C(C)=O)c3)nn2)cc1OC	0.8	20	0.9	0.4	61*	0.9
O=C(Nc1ccc(-c2nc3ccccc3[nH]2)cc1)c1ccco1	0.9	12	0.9	0.4	58*	1
COc1cc(/C=N/Nc2nc3ccccc3[nH]c2=O)ccc1O	0.8	16	1	0.5	50*	1
CCOC(=O)N1CCN(C(=S)NC(=O)c2ccnn2C)CC1	0.9	11	1	1	0	0.9
